Here are results for 97 molecules from ChEMBL document CHEMBL4513216, “Probing the Open Global Health Chemical Diversity Library for Multistage-Active Starting Points for Next-Generation Antimalarials” (ACS Infect Dis, 2020).

SMILES strings stand for the structures.

A short description of this data set: Toxicity liver stage against HepG2, at 10uM. Type of data set: cell-based. The arrangement: test concentration 10 uM, cell line HepG2-A16-CD81EGFP. To be noted: human, HepG2-A16-CD81EGFP cells; read-out: INHIBITION
An outline of the steps: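 Uninfected HepG2-A16-CD81EGFP cells, 3 × 10^3 per well, 1536-well, plated on prespotted compound at 10 μM final, parasite-free screening media added to match infected plates; puromycin 10 μM positive, DMSO 0.5% negative; run in parallel with 48 h PbLuc assay at 37 °C, 5% CO2; viability by CellTiter-Glo luminescence, normalized to controls.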
As for `Cc1nc(CC(=O)N2CCN(C(C)c3ccccc3F)CC2)cs1` (configuration not stated), the cytotoxicity at 10 µM was 2.58%.

Take `CN(CCc1ccccn1)C(=O)CCC1CCCN(c2cnccn2)C1` (configuration not stated): the cytotoxicity at 10 µM amounted to 4.13%. With `CCCC(=O)Nc1cccc([C@H]2C[C@@H](NC(C)=O)CCO2)c1`, the cytotoxicity at 10 µM worked out at 5.09%. Turning to `CCCNC(=O)N1CCc2ccc(S(=O)(=O)N3CCOCC3)cc2C1`, the cytotoxicity at 10 µM was -2.56%.

As for `O=C(NCc1ccccn1)NC1CCCN(c2ncccn2)C1` (configuration not stated), the cytotoxicity at 10 µM stood at 6.21%.

On to `O=C(CCNc1ncccn1)NCCc1ccc(Cl)s1`, for which the cytotoxicity at 10 µM was -3.91%. Regarding `CCO[C@@H]1CC[C@H]2[C@H]1OCCN2C(=O)c1ccc(OC)c(F)c1`, the cytotoxicity at 10 µM came to 15.7%.

With `CN(C)CCN1CCCC12CCN(C(=O)c1cccnc1)CC2`, the cytotoxicity at 10 µM is 4.68%. Take `COCCN1C[C@@H]2CN(c3ncccn3)C[C@@H]2C1=O`: the cytotoxicity at 10 µM was -11.9%. Take `COC(=O)[C@@H](NC(=O)c1coc(COc2cccc(F)c2)n1)C(C)C`: the cytotoxicity at 10 µM was -142%. With `O=C(c1cccc(Cl)c1)N1CCCC2(CCCNC2)C1` (configuration not stated) the figure was -152%; with `COCC(=O)N1CCN(c2ncnc3cccc(F)c23)CC1`, 6.37%; with `COc1ccc(C[C@H]2CN(C(=O)c3ccn(C)n3)CC[C@H]2OC)cc1`, 5.12%.

Turning to `CN1CCN(Cc2ccc(-c3ccc4[nH]ccc4c3)nc2)CC1`, the cytotoxicity at 10 µM was -9.17%. In the case of `Cc1cnccc1NCCNC1CCN(CC(C)C)CC1`, the cytotoxicity at 10 µM was -10%. For the molecule `c1ccc(Oc2cc(CNCC3CNc4ccnn4C3)ccn2)cc1` (configuration not stated), the cytotoxicity at 10 µM stood at 3.1%. The value for `COc1ccc(CNC(=O)Nc2cccnc2OC)cc1O` was -26.3%; that for `CCN1C(=O)C2(CCCCC2)NC1c1cc(C#N)n(C)c1C` (configuration not stated) was 4.59%. In the case of `CCN1CCN(CC(O)c2ccc(F)cc2)CC1` (configuration not stated), the cytotoxicity at 10 µM is -9.41%. As for `Cn1ncc2c(NCC(=O)N3CCNCC3)nc(C(C)(C)C)nc21`, the cytotoxicity at 10 µM is -10.6%. For `CN(C)C(=O)CCNC(=O)Nc1cccc(Cl)c1-n1cccn1`, the cytotoxicity at 10 µM was found to be 0.399%.

Consider `Cc1cnc(NC(=O)N2CCCCCC2)s1`, for which the cytotoxicity at 10 µM is -2.81%. Take `COc1ccccc1C(=O)NC(c1ccccn1)C1CCC(CN)CC1` (configuration not stated): the cytotoxicity at 10 µM was -12.8%.

As to `O[C@H]1CC[C@@H](Cc2cc(-c3ccc(F)cc3)on2)O[C@@H]1CNCC1CC1`, the cytotoxicity at 10 µM is -6.4%. For the molecule `CN(CCCC1CCCC1)C(=O)c1cc(CN2CCC(O)CC2)on1`, the cytotoxicity at 10 µM came out at 5.21%.

In the case of `CS(=O)(=O)c1cccc(OCC(=O)N2CCCC2c2ccc[nH]2)c1` (configuration not stated), the cytotoxicity at 10 µM is 3.92%. For the molecule `NC(=O)CCN(C(=O)CSc1ccc(F)cc1)c1ccc(F)cc1`, the cytotoxicity at 10 µM is -2.17%.

On to `Cc1nn(C)c(C)c1C1CCCN1Cc1noc(C2CC2)n1` (configuration not stated), for which the cytotoxicity at 10 µM is -6.95%.

With `C1CC(CN2CCOCC3(CCN(C4CCOCC4)C3)C2)CCO1` (configuration not stated), the cytotoxicity at 10 µM is -3.37%. With `COCCN1CCc2nc(SCc3ccc(F)cc3)[nH]c(=O)c2C1` the figure was -2.33%; with `COc1ccc(C2=NOC(CO)C2)cc1` (configuration not stated), 11.2%. For the molecule `O=C(CN1CCN(CC2CCOc3ccccc3C2)CC1)N1CCCC1` (configuration not stated), the cytotoxicity at 10 µM is -4.02%. On to `Cc1nnc(C(C)N2CCN(Cc3ccc(C(F)(F)F)cc3)CC2)o1` (configuration not stated), for which the cytotoxicity at 10 µM came to 8.15%. With `COCC(=O)N1CCC(c2nc3ccc(N4CCCC4)cn3n2)CC1` the figure was -15.4%; with `Fc1ccc(-c2cc(NCCC3CCOC3)n3nccc3n2)cc1` (configuration not stated), 2.8%. Turning to `O=C(C1CCOCC1)N1CC[C@@H]2[C@H]1CCC(=O)N2c1ccccc1`, the cytotoxicity at 10 µM is 5.5%. As for `CCCNc1cc(C(=O)N2CCOCC2)nc(C)n1`, the cytotoxicity at 10 µM was determined as 10.8%.

For the molecule `CSc1ccc(C)c(C(=O)Nc2c(C(N)=O)n[nH]c2C)c1`, the cytotoxicity at 10 µM turned out to be 3.36%.

On to `CC1CCN(c2nccn3c(=O)[nH]nc23)CC1`, for which the cytotoxicity at 10 µM amounted to 6.09%.

For the molecule `CN(C)C(=O)NC1COC2(CCN(Cc3ccccc3)CC2)C1` (configuration not stated), the cytotoxicity at 10 µM was 4.14%.

Turning to `CC1CCCN(Cc2ccnc(-c3cccnc3)n2)C1` (configuration not stated), the cytotoxicity at 10 µM was -6.57%. With `CN1CCN2C(=O)N(C3CCCCC3)C[C@H]2C1` the figure was -3.1%. On to `CCc1nc2n(n1)CC(NCc1cc(OC)c3c(c1)OCO3)CC2` (configuration not stated), for which the cytotoxicity at 10 µM was determined as 4.23%. Consider `Cn1ncc2c1C(COCC1CC1)CN(Cc1ccsc1)C2` (configuration not stated), for which the cytotoxicity at 10 µM is -1.11%. On to `CC(=O)N1CCCN(c2cc(C3CN(C)CCO3)nc(C)n2)CC1` (configuration not stated), for which the cytotoxicity at 10 µM was 7.47%. The value for `Cc1ccc(CNC(=O)c2ccc(F)cc2)o1` was -3.35%; that for `Cc1ccc(-c2nc(C3CCN(C(=O)c4ccnn4C)CC3)no2)cn1` was -5.17%; that for `Cc1ccc(Cl)cc1-n1nnnc1C1(N2CCCC2)CCCCC1` was 18.9%.

With `CC(C)NC(=O)c1cnc(Sc2nccn2C)c(Cl)c1`, the cytotoxicity at 10 µM is -41.4%. The value for `CCc1nnc2n1CCN(c1nc(C)cc(N(C)C)n1)C2` was -5.89%; that for `COC(=O)c1cccc2nc([C@H]3CCN(Cc4ccccc4)C3)oc12` was 6.06%.

`c1csc(-c2nc(CNCCn3cccn3)cs2)c1`: the cytotoxicity at 10 µM is -7.36%.

On to `CCCNC(=O)C(C)Oc1ccccc1` (configuration not stated), for which the cytotoxicity at 10 µM was -6.68%. With `CC(C)(C)c1ncc(C(=O)NCc2ccccc2CN2CCCC2)s1` the figure was -8.98%; with `CCCc1nc(CNCC2CCCN2c2cccnn2)cs1` (configuration not stated), -7.07%. With `Cc1cccc(CS(=O)(=O)CC(O)Cn2cccn2)c1` (configuration not stated) the figure was -2.07%; with `CN(CC(=O)NC1(C#N)CCCC1)C1CCCN(c2cccnn2)C1` (configuration not stated), -9.75%. With `CN(C)c1nc(N)nc(CSCCC(=O)Nc2ccc(F)cc2)n1` the figure was -1.33%; with `Fc1ccc(-c2cnc(C3CCNCC3)cn2)cc1`, -7.14%. Consider `CCc1nc(Cn2nc(COC)oc2=O)cs1`, for which the cytotoxicity at 10 µM was -43.4%. The value for `CC(C)N1CC[C@@H]2[C@H](COCC3CC3)CN(C)C(=O)[C@@H]2CC1` was 6.8%; that for `CN(Cc1cnc(C(C)(C)C)nc1)Cc1nc2ccc(F)cc2[nH]1` was -12.3%. Consider `Cc1nnc([C@H]2C[C@@H]3CCN(C(=O)C4CCOCC4)C[C@H]3O2)[nH]1`, for which the cytotoxicity at 10 µM was 16.5%. On to `CC(C)n1c2ccccc2c2c1cc(C(=O)NCCO)n2C(=O)N(C)C`, for which the cytotoxicity at 10 µM is -93.8%. With `Cc1cc(C)cc(OCCC(=O)N2CCOCC2c2ncon2)c1` (configuration not stated), the cytotoxicity at 10 µM was -8.72%. Take `CCC(=O)Nc1ccc2c(c1)C1(CCOCC1)CN2CCF`: the cytotoxicity at 10 µM was -87.4%. With `O=C(C1CC(c2ccccc2)=NO1)N1CCc2ccccc21` (configuration not stated) the figure was -0.643%. Take `CC(=O)N1CCC(c2nccnc2-c2ccc(C(=O)O)cc2)CC1`: the cytotoxicity at 10 µM was 11.1%. `CN(C)c1ccccc1C(=O)N1C[C@@H](CN2CCCCC2)[C@@H](CO)C1`: the cytotoxicity at 10 µM was -12.1%. For the molecule `CCNC(=O)Cc1ccc(NC(=O)NC(CC)CC)cc1`, the cytotoxicity at 10 µM was -6.93%. The value for `COc1cccc(-n2cc(CN(C)Cc3ccnc(C(C)C)n3)cn2)c1` was -1.29%. For the molecule `CN1C(=O)C2(CCN(CC3CC3)CC2)c2ccccc21`, the cytotoxicity at 10 µM was 3.16%.

`Cc1cc(CN2CCC(CNS(=O)(=O)c3c(C)noc3C)CC2)c(C)o1`: the cytotoxicity at 10 µM is 5.81%.

As to `CNc1ccc(CC2CCCN(C(=O)c3cncnc3C)C2)nn1` (configuration not stated), the cytotoxicity at 10 µM is 5.99%. On to `Cc1nc(COC[C@H]2CC[C@H]3[C@H](CCN3c3ncccn3)O2)cs1`, for which the cytotoxicity at 10 µM is -71.2%.

As for `COCCn1cnc(-c2cc(C(=O)NC(C)C)c3ccccn23)c1`, the cytotoxicity at 10 µM was -1.03%.

As to `Cc1nc(CN2CCCC(N(C)CC3(O)CCCCC3)C2)no1` (configuration not stated), the cytotoxicity at 10 µM is -10.3%. With `Cc1ccc(C(=O)NC2CCN(Cc3nc(CC(C)C)no3)CC2)s1` the figure was 7.61%. The value for `c1c[nH]c2nc(C3CCCNC3)nc-2c1` (configuration not stated) was 8.35%. With `CN(C)CC1(O)CCN(S(=O)(=O)c2ccc(Cl)cc2)C1` (configuration not stated) the figure was -13.9%; with `Cc1nccc(CNC(=O)N(CCCO)C2CCc3ccccc32)n1` (configuration not stated), -27.3%; with `O=C(Cn1cc(-c2ccccc2)ncc1=O)Nc1ncc[nH]1`, 5.89%.

For `O=C(NCC1(O)CCOc2ccccc21)Nc1ccccc1` (configuration not stated), the cytotoxicity at 10 µM was -4.2%. For `Cc1ccsc1CN1CCc2c(nc(N3CCCCC3C)[nH]c2=O)C1` (configuration not stated), the cytotoxicity at 10 µM is -3.42%.

Consider `N#Cc1c(N2CCN(CC3CCOC3)CC2)nc2ccccn12` (configuration not stated), for which the cytotoxicity at 10 µM came out at 1.37%. The value for `CNS(=O)(=O)CC(=O)N1CCC(c2cc3ccccc3[nH]2)CC1` was 3.12%; that for `OC(CNCCn1cccn1)COc1ccc(Br)cc1` (configuration not stated) was -8.03%. With `CN(C)CCN1CC(C(=O)N2CCC(c3cccc(O)c3)CC2)CC1=O` (configuration not stated) the figure was 0.0902%. Turning to `COC(=O)c1cc(OCC2CCC2)cc(C(=O)N[C@@H]2CCCNC2)c1`, the cytotoxicity at 10 µM was -3.16%. Consider `CCOC(C)c1noc(CN2CCCNCC2)n1` (configuration not stated), for which the cytotoxicity at 10 µM was 5.44%. The value for `COCC(NC(=O)c1ccco1)c1cccc(C(F)(F)F)c1` (configuration not stated) was -3.96%. For `Cn1ncc(-c2cc(-c3cccc(O)c3)nc(N)c2C#N)c1C1CC1`, the cytotoxicity at 10 µM came out at 79.1%. The value for `CC(C)CCn1nc(CNc2ccc(Br)cc2)nc1O` was 9.84%. Take `N#CC1CCCN(c2nc(-c3ccccc3)nc3c2CCNCC3)C1` (configuration not stated): the cytotoxicity at 10 µM was -0.468%. The value for `CCC(C)(O)CNC(=O)Nc1ccc(C)cc1Br` (configuration not stated) was -9.95%; that for `Cc1cccc(N2CCC3(CCCN3Cc3cnn(C)c3C)CC2)n1` was -2.35%; that for `CC(O)CN1CCN(C(=O)CN(C)c2cnccn2)CC1` (configuration not stated) was 2.53%.
